Activity calls are given as the source filed them. No cut-off for these calls is given here.
Columns and labels:
[1] = Toxicity in BALB/c mouse assessed as pathological alterations in lung at 70 mg/kg, po administered once daily for 7 days and measured on day 15; assay type: organism-based; settings: in vivo, 168 h, time 7 day
[2] = biological target: CDK2/Cyclin A2 (Homo sapiens) (UniProt P24941+P20248); assay: Inhibition of CDK2/cyclin-A (unknown origin) at 1 uM; assay type: protein-complex assay
In short: (§1)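 Residual activity of each kinase with compound at 1 µM, measured in a contracted radioisotope-based kinase profiling assay and expressed as % kinase activity remaining.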

CDK9/cyclin T1 = CDK9/cyclin T1 (Homo sapiens, UniProt P50750); assay: Inhibition of CDK9/Cyclin T1 (unknown origin); assay type: protein-complex assay
In short: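 IC50 measured in a contracted radiometric kinase assay with ATP at the experimentally determined Km(ATP) of each kinase. Apparent Ki was derived by Cheng-Prusoff: Ki = IC50/(1+[ATP]/Km(ATP)).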

[3] = biological target: CDK3/Cyclin E (Homo sapiens) (UniProt P24864+Q00526); assay: Inhibition of CDK3/cyclin-E (unknown origin) at 1 uM; assay type: protein-complex assay; in short: as §1
[4] = Clearance in BALB/c mouse at 2 mg/kg, iv measured up to 24 hrs by LC-MS/MS analysis; settings: in vivo
[5] = biological target: Cyclin-dependent kinase 1/cyclin B1 (Homo sapiens) (UniProt P06493+P14635); assay: Inhibition of CDK1/cyclin-B (unknown origin) at 1 uM relative to control; assay type: protein-complex assay; in short: as §1
[6] = biological target: CDK17/Cyclin-Y (Homo sapiens) (UniProt Q00537+Q8ND76); assay: Inhibition of CDK17/Cyclin Y (unknown origin) at 1 uM; assay type: protein-complex assay; in short: as §1
[7] = Toxicity in BALB/c mouse assessed as macrophages at 70 mg/kg, po administered once daily for 7 days and measured on day 15 by flow cytometric analysis; assay type: organism-based; settings: in vivo, 168 h, time 7 day
[8] = biological target: CDK7/Cyclin H/MNAT1 (Homo sapiens) (UniProt P51946+P50613+P51948); assay: Inhibition of CDK7/cyclin H/MNAT1 (unknown origin) at 1 uM; assay type: protein-complex assay; in short: as §1
[9] = Tmax in Sprague-Dawley rat at 5 mg/kg, iv measured up to 24 hrs by LC-MS/MS analysis; assay type: ADME, organism-based; settings: in vivo
[10] = AUC in BALB/c mouse at 10 mg/kg, po measured up to 24 hrs by LC-MS/MS analysis; settings: in vivo
[11] = AUC in Sprague-Dawley rat at 20 mg/kg, po measured up to 24 hrs by LC-MS/MS analysis; assay type: ADME, organism-based; set-up: route oral, dose 20 mg/kg, time <=24; settings: in vivo
[12] = biological target: CDK18/Cyclin Y (Homo sapiens) (UniProt Q07002+Q8ND76); assay: Inhibition of CDK18/Cyclin Y (unknown origin) at 1 uM; assay type: protein-complex assay; in short: as §1
[13] = Clearance in Sprague-Dawley rat at 5 mg/kg, iv measured up to 24 hrs by LC-MS/MS analysis; assay type: ADME, organism-based; settings: in vivo
[14] = biological target: Cyclin-Y/Cyclin-dependent kinase 16 (Homo sapiens) (UniProt Q00536+Q8ND76); assay: Inhibition of CDK16/Cyclin Y (unknown origin) at 1 uM; assay type: protein-complex assay; in short: as §1
[15] = biological target: T1, Cyclin-dependent kinase 5/CDK5 activator 1 (Homo sapiens) (UniProt Q00535+Q15078); assay: Inhibition of CDK5/p25 (unknown origin) at 1 uM; assay type: protein-complex assay; in short: as §1
[16] = Cmax in BALB/c mouse at 10 mg/kg, po measured up to 24 hrs by LC-MS/MS analysis; settings: in vivo
[17] = system: Glycogen synthase kinase-3 beta (Homo sapiens), P49841 [UNDEFINED MUTATION]; assay: Inhibition of human GSKbeta H350L mutant (2 to 3nd residues) at 1 uM using YRRAAVPPSPSLSRHSSPHQS(p) EDEEE as substrate incubated for 40 mins in presence of [gamma-33P]-ATP by scintillation counting method relative to control
In short: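 Single-point screen of residual kinase activity (%) at 1 µM compound. Run as a contract radiometric [γ-33P]-ATP kinase assay, either the KinaseProfiler service or the HotSpot assay. ATP was set at the experimentally determined Km(ATP) of each kinase.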

[18] = Half life in BALB/c mouse at 2 mg/kg, iv measured up to 24 hrs by LC-MS/MS analysis; settings: in vivo
[19] = biological target: T1, Cyclin-dependent kinase 5/CDK5 activator 1 (Homo sapiens); assay: Inhibition of CDK5/p35 (unknown origin) at 1 uM; assay type: protein-complex assay; in short: as §1
[20] = Toxicity in BALB/c mouse assessed as disordered chondrocyte columns at 70 mg/kg, po administered once daily for 7 days and measured on day 15; assay type: organism-based; settings: in vivo, 168 h, time 7 day
[21] = Toxicity in BALB/c mouse assessed as pathological alterations in left femora at 70 mg/kg, po administered once daily for 7 days and measured on day 15; assay type: organism-based; settings: in vivo, 168 h, time 7 day
[22] = Volume of distribution at steady state in BALB/c mouse at 2 mg/kg, iv measured up to 24 hrs by LC-MS/MS analysis; settings: in vivo, read-out: Vdss
[23] = Toxicity in BALB/c mouse assessed as neutrophils at 70 mg/kg, po administered once daily for 7 days and measured on day 15 by flow cytometric analysis; assay type: organism-based; settings: in vivo, 168 h, time 7 day
[24] = Toxicity in BALB/c mouse assessed as increase in body weight at 70 mg/kg, po administered once daily for 7 days and measured on day 15 relative to control; assay type: organism-based; settings: in vivo, 168 h, time 7 day
[25] = Tmax in BALB/c mouse at 10 mg/kg, po measured up to 24 hrs by LC-MS/MS analysis; settings: in vivo
[26] = Growth inhibition human PL-21 cells after 72 hrs by resazurin or MTT assay; assay type: functional, PL21
In short: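 Tumour cell lines kept in RPMI-1640, DMEM or MEM with 10% FBS at 37 °C, 5% CO2, mycoplasma-free. Exposure lasted 72 h. Viability was read by MTT for adherent solid-tumour lines and by resazurin for suspension leukaemia lines. GI50 came from nonlinear regression, given as mean ± standard deviation of at least two replicates unless stated otherwise.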

[27] = biological target: Glycogen synthase kinase-3 beta (Homo sapiens, UniProt P49841); assay: Inhibition of human GSKbeta H350L mutant (2 to 3nd residues) using YRRAAVPPSPSLSRHSSPHQS(p) EDEEE as substrate incubated for 40 mins in presence of [gamma-33P]-ATP by scintillation counting method
In short: (§2)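 Outsourced radioisotope (HotSpot) kinase assay run by a contract lab, with ATP at the kinase's Km(ATP). The IC50 was converted to an apparent Ki by the Cheng-Prusoff equation, Ki = IC50/(1+[ATP]/Km(ATP)), using the experimentally determined Km(ATP).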

[28] = biological target: Glycogen synthase kinase-3 alpha (Homo sapiens, UniProt P49840); assay: Inhibition of human GSKalpha S449A mutant (2 to 3nd residues) using YRRAAVPPSPSLSRHSSPHQS(p) EDEEE as substrate incubated for 40 mins in presence of [gamma-33P]-ATP by scintillation counting method; in short: as §2
Sequence of Glycogen synthase kinase-3 alpha (P49840 whole entry): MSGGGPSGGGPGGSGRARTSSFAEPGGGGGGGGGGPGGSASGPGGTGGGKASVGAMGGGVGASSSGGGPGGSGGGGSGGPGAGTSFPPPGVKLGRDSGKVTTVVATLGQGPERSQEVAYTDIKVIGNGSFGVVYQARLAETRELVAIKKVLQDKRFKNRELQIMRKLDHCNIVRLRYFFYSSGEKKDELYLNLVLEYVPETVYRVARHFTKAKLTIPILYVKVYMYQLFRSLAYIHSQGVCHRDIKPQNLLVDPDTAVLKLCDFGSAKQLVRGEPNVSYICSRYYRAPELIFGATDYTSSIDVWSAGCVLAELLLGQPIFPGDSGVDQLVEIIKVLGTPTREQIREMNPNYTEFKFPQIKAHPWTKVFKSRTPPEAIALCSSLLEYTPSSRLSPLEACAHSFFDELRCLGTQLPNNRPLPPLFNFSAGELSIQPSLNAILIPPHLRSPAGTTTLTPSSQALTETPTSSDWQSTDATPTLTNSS

T1 sequence (Q00535 whole entry): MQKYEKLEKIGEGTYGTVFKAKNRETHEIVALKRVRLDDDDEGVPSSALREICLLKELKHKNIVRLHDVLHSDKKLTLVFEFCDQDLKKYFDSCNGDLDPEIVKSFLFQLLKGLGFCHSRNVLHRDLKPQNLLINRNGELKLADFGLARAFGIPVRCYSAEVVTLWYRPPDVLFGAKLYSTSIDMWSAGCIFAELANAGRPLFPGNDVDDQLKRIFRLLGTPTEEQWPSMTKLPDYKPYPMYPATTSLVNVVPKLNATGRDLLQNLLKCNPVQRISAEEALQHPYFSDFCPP
T1 sequence (Q15078 99-307 partner limits assumed): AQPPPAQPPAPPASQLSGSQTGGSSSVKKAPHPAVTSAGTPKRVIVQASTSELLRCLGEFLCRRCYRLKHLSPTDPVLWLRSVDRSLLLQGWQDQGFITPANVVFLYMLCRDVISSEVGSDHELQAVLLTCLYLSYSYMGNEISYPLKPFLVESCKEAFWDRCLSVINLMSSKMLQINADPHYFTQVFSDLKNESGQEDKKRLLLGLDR
Sequence of Glycogen synthase kinase-3 beta (P49841 whole entry): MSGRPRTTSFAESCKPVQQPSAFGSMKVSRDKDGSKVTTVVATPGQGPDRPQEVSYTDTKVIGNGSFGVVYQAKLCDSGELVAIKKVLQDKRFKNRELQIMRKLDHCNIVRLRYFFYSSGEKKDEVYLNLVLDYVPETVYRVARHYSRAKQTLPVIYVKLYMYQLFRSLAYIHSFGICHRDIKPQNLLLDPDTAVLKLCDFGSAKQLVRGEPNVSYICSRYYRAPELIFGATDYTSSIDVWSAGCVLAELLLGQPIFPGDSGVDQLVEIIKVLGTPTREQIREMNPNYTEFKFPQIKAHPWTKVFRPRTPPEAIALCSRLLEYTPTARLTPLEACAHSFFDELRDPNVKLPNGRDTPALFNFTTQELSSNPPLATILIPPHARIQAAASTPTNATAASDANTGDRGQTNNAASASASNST
Sequence of CDK17/Cyclin-Y (Homo sapiens) (Q00537 whole entry): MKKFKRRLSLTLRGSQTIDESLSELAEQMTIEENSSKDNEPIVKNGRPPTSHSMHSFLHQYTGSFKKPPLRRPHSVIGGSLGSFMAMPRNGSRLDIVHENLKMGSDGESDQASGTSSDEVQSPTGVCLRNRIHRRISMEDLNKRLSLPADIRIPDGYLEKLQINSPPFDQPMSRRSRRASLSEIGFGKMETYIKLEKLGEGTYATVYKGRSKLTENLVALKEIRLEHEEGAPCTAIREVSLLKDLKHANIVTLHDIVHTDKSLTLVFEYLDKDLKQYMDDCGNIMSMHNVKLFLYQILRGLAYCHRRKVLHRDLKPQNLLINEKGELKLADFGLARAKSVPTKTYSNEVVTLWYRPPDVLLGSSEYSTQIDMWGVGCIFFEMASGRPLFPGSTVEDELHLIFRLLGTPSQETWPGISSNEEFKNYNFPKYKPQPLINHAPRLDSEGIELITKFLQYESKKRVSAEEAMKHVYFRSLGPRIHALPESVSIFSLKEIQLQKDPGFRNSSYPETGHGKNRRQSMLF
Sequence of CDK17/Cyclin-Y (Homo sapiens) (Q8ND76 2-341 partner limits assumed): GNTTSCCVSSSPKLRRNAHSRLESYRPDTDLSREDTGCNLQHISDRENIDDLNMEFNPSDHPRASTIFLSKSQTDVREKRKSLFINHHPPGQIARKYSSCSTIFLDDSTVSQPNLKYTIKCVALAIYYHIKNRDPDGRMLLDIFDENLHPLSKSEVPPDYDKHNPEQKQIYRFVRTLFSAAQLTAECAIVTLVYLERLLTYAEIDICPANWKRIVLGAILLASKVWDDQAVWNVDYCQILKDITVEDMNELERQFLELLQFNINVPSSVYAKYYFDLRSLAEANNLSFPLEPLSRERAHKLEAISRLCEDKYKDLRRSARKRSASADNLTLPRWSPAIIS
Sequence of Cyclin-dependent kinase 1/cyclin B1 (Homo sapiens) (P06493 whole entry, looked up): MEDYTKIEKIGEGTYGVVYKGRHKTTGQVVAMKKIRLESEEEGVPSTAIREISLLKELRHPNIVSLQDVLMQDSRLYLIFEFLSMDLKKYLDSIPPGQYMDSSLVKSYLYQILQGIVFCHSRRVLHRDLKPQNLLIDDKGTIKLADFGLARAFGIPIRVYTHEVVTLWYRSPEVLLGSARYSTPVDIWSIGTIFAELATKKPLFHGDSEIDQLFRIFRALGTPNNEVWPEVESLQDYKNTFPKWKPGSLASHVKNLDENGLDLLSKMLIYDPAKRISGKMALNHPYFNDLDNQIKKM
Sequence of Cyclin-dependent kinase 1/cyclin B1 (Homo sapiens) (P14635 whole entry, looked up): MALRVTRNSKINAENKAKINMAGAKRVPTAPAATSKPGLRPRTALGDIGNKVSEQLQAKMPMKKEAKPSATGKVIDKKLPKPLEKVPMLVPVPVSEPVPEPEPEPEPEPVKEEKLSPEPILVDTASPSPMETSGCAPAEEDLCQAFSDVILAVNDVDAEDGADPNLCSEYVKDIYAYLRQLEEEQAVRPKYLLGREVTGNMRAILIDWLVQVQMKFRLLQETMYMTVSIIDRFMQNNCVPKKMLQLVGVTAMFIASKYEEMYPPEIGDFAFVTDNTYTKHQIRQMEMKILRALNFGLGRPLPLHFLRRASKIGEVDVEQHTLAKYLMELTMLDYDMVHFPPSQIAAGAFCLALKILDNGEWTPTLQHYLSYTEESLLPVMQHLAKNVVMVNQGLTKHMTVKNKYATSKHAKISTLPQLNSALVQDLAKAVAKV
Sequence of CDK9/cyclin T1 (O60563 whole entry): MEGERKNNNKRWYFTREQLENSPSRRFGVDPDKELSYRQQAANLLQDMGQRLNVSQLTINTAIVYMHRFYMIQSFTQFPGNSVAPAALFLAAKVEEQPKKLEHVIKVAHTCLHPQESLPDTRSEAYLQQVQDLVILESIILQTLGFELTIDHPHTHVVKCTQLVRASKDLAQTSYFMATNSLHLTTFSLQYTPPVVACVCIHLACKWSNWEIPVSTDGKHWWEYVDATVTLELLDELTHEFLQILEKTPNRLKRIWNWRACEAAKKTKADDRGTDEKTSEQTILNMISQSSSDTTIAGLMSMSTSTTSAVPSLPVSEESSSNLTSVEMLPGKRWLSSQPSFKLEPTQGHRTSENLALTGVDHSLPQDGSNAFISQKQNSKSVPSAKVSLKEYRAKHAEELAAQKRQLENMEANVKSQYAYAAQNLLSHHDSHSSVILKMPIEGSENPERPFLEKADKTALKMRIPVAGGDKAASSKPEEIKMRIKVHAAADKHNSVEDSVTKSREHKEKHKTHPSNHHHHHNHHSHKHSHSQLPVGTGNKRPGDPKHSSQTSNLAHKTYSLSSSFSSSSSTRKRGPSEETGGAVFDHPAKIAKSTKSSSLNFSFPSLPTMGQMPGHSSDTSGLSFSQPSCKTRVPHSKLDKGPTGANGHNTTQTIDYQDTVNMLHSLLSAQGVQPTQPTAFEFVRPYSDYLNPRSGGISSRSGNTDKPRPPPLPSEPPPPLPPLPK
Sequence of CDK9/cyclin T1 (P50750 whole entry): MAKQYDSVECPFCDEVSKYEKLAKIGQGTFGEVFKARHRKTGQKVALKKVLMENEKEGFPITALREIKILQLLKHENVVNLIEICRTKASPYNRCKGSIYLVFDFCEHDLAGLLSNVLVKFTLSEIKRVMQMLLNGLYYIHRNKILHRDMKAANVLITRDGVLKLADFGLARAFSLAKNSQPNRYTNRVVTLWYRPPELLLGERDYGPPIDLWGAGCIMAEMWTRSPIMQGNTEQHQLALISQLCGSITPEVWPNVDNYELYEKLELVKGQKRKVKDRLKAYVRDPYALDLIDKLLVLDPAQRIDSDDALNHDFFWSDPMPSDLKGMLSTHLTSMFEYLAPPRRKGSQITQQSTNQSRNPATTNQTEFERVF
Sequence of CDK3/Cyclin E (Homo sapiens) (P24864 whole entry, looked up): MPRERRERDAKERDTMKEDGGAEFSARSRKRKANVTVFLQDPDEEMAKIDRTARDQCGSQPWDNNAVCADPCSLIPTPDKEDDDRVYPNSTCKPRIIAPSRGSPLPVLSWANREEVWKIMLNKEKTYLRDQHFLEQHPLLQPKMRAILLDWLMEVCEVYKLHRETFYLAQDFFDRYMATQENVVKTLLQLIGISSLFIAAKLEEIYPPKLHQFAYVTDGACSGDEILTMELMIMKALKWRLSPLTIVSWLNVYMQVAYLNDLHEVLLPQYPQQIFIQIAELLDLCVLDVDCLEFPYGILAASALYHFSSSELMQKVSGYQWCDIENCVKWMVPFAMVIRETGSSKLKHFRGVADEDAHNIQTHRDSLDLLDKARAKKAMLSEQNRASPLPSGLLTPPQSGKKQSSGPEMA
Sequence of CDK3/Cyclin E (Homo sapiens) (Q00526 whole entry, looked up): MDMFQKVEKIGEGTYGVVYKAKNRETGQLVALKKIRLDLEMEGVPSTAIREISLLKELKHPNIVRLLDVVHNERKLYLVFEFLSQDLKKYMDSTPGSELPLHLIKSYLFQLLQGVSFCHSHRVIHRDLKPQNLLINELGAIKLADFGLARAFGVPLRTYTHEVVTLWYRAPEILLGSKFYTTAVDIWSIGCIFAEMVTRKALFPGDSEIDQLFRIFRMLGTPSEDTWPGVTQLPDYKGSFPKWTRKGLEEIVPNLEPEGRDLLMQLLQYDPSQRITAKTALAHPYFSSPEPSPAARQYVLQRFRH
Sequence of Glycogen synthase kinase-3 beta (Homo sapiens), P49841 [UNDEFINED MUTATION] (P49841 whole entry, looked up, stated change not applied): as the sequence (P49841 whole entry) above

O=C1NCCC12CCN(c1c(Cl)cncc1-c1cc3ccccc3o1)CC2
Activity [1]: Non-Toxic
inhibition [2]: inactive
Ki (CDK9/cyclin T1): 1770 nM
inhibition [3]: inactive
clearance [4]: 63 mL/min/kg
inhibition [5]: > 50%
inhibition [6]: inactive
Activity [7]: Non-Toxic
inhibition [8]: inactive
Tmax [9]: 2.4 min
AUC at 24 h [10]: 2.3 µM·h
AUC at 24 h [11]: 14.6 µM·h
inhibition [12]: inactive
clearance [13]: 23.2 mL/min/kg
inhibition [14]: inactive
inhibition [15]: inactive
Cmax [16]: 5.01 µM
inhibition [17]: > 50%
half-life [18]: 20.4 min
inhibition [19]: inactive
Activity [20]: Toxic
Activity [21]: Non-Toxic
Vd [22]: 1.99 L/kg
Activity [23]: Non-Toxic
Activity [24]: 12%
Tmax [25]: 25.2 min
GI50 [26]: 25400 nM
Ki [27]: 4 nM
Ki [28]: 13 nM

Cn1cc(-c2ccc(-c3cncc(Cl)c3N3CCC4(CCNC4=O)CC3)cc2)cn1
Activity [1]: Toxic
Activity [7]: Non-Toxic
Tmax [9]: 4.2 min
AUC at 24 h [11]: 17.5 µM·h
clearance [13]: 20 mL/min/kg
Activity [21]: Toxic
Activity [23]: Non-Toxic
GI50 [26]: 13800 nM
Ki [27]: 345 nM
Ki [28]: 231 nM
